The source made the active and inactive calls. The rule behind the calls is not given here.
Key:
[1] = molecular target: T1, Serine/threonine-protein kinase ATR (Homo sapiens, UniProt Q13535); assay: Inhibition of 5'-TAMRA-labeled tracer 3',6'-bis(dimethylamino)-N-(4-{[2(1H-indol-4-yl)-6-(morpholin-4-yl)-pyrimidin-4-yl]amino}butyl)-3-oxo-3H-spiro[2-benzofuran-1,9'-xanthene]-5-carboxamide binding to recombinant human full-length N-terminal Flag-tagged ATR expressed in HEK293-6E cells co-expressing human full-length STREP-tagged ATRIP preincubated for 10 mins followed by tracer addition and measured after 30 mins by TR-FRET assay; type: cell-based
T1 sequence (Q13535 whole entry): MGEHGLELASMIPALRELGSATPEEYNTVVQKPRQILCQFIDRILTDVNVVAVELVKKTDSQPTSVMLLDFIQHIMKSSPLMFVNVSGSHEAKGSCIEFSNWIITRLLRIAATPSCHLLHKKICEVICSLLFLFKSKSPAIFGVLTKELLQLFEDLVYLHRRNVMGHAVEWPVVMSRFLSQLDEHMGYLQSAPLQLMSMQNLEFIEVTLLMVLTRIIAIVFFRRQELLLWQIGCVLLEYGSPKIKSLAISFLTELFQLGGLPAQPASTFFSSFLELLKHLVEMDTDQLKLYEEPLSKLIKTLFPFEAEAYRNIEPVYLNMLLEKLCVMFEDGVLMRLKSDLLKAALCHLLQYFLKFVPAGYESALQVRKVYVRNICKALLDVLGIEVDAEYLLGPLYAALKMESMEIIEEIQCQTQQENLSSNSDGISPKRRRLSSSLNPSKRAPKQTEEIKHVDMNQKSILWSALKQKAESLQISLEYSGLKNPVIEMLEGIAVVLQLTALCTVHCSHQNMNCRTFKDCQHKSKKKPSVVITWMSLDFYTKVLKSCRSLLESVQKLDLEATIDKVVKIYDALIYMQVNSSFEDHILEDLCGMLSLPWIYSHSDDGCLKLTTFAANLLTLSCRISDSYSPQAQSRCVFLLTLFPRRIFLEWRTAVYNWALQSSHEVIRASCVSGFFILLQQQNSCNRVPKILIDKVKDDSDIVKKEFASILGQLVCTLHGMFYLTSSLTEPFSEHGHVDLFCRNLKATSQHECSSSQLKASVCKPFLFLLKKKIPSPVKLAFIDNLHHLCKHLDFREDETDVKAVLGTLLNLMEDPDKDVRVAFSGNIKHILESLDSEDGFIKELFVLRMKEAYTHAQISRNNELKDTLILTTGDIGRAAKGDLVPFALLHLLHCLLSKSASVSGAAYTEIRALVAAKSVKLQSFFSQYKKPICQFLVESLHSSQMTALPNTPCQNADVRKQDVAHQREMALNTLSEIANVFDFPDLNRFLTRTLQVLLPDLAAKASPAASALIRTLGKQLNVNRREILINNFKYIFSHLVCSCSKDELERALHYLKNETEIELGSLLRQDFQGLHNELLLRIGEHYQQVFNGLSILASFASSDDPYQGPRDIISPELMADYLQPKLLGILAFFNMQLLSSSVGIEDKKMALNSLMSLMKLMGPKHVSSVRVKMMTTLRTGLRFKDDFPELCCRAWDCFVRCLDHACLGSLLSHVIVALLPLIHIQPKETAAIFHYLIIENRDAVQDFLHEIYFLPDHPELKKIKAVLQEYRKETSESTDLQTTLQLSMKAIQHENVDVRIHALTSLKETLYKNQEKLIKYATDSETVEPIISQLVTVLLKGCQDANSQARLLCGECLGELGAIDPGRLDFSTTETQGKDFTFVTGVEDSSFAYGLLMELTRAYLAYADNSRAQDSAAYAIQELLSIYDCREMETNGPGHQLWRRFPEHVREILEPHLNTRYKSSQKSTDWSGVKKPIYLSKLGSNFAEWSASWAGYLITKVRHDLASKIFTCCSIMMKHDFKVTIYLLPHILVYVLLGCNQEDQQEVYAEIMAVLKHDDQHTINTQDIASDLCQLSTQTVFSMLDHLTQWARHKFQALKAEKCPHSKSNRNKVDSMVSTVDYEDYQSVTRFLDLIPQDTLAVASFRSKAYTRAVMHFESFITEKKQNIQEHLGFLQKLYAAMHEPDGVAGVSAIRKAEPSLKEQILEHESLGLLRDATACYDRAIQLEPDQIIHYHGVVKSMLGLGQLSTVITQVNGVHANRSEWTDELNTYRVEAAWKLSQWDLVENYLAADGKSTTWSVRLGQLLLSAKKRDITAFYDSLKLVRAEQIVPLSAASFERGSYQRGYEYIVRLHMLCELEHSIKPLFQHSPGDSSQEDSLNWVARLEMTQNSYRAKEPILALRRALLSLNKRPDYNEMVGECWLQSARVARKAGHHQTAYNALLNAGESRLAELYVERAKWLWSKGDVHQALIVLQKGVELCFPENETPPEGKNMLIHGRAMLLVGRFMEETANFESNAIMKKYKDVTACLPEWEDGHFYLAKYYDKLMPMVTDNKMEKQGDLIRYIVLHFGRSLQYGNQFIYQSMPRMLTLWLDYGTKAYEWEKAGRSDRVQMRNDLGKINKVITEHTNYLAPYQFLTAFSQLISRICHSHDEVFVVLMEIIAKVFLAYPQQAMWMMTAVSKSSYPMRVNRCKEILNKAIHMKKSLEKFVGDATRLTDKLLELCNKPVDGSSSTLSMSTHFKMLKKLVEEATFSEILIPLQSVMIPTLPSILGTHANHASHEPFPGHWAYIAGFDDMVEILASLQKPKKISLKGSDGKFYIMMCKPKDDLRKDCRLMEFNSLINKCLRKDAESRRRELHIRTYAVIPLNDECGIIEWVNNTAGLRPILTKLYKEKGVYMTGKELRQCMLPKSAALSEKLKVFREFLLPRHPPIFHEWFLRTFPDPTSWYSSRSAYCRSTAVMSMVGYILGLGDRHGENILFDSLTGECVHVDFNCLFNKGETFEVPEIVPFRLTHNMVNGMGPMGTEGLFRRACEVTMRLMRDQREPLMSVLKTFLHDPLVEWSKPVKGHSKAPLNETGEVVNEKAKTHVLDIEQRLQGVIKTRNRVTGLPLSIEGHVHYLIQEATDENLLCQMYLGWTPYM

[2] = Selectivity ratio of IC50 for inhibition of PI3K/AKT/mTOR signaling pathway in human MCF7 cells to IC50 for inhibition of ATR in human HT-29 cells
[3] = tested on: HT-29; assay: Antiproliferative activity against human HT-29 cells assessed as reduction in cell viability measured after 4 days by crystal violet staining based assay; type: functional; details: HT-29, 96 h
Outline: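 Cells plated at 2000 (HT-29) or 3000 (LoVo) per point in DMEM/Ham's F12 with 2 mM L-glutamine and 10% FCS. After 24 h adherence, compounds were added at 0.001–10 μM (0.1% DMSO final) and incubated continuously for 4 d at 37 °C. Cells were glutaraldehyde-fixed, stained with crystal violet and read at 595 nm.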

[4] = molecular target: T1, Serine/threonine-protein kinase ATR; assay: Inhibition of ATR in human HT-29 cells assessed as reduction in histone H2AX phosphorylation measured after 30 mins by immunofluorescence cytometric assay; type: cell-based
Outline: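 HT-29 cells were seeded at 12000/point in DMEM/Ham's F12 with 2 mM L-glutamine and 10% FCS and grown 24 h at 37 °C. Compound (1 nM–10 μM final) was added with hydroxyurea (2.5 mM final) for 30 min at 37 °C.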

[5] = molecular target: Voltage-gated inwardly rectifying potassium channel KCNH2 (Homo sapiens, UniProt Q12809); assay: Inhibition of recombinant human ERG stably expressed in HEK293 cells at -80 mV by whole cell voltage clamp method
Voltage-gated inwardly rectifying potassium channel KCNH2, sequence (Q12809 whole entry): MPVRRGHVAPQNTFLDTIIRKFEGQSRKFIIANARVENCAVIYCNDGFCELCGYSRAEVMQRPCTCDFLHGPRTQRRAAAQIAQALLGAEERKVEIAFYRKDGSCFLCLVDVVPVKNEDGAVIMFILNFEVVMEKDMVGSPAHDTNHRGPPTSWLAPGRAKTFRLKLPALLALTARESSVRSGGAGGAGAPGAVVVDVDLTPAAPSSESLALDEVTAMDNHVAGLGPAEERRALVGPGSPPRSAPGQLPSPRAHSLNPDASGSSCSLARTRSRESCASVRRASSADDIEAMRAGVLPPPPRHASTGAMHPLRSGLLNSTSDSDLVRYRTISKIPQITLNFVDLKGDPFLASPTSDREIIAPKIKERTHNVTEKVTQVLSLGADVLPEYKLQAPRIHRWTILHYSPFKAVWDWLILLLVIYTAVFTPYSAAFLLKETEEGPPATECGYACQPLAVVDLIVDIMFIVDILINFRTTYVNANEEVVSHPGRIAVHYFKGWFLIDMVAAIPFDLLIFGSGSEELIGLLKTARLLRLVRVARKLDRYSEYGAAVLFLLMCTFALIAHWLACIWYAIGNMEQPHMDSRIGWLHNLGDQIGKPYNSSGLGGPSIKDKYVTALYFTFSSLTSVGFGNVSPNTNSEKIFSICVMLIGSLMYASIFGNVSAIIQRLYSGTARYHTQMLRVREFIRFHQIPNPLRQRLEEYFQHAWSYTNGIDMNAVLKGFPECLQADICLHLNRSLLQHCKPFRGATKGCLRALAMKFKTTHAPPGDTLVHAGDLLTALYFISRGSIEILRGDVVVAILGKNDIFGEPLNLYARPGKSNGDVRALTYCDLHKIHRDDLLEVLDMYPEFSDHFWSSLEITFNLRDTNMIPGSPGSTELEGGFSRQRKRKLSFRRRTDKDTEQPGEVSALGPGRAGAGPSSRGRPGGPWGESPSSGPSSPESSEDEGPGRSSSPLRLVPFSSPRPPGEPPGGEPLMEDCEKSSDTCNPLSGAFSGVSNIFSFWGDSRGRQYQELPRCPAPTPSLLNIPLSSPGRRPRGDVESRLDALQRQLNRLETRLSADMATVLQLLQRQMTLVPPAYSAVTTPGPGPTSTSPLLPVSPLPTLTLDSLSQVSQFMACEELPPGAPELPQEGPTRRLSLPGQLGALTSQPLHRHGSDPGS

[6] = physchem; details: pH 6.5
[7] = Apparent permeability across apical to basolateral side in human Caco2 cells at 2 uM measured after 2 hrs by LC-MS/MS analysis; details: Caco-2
[8] = Volume of distribution at steady state in Wistar rat at 0.3 to 0.5 mg/kg, iv administered as bolus dose by LC-MS/MS analysis; type: ADME, organism-based; details: in vivo, read-out: Vdss
[9] = Clearance in Han-Wistar rat hepatocytes at 1 uM measured after 2 to 90 mins by LC-MS/MS analysis; type: ADME, cell-based, Hepatocyte
[10] = Clearance in Wistar rat at 0.3 to 0.5 mg/kg, iv administered as bolus dose by LC-MS/MS analysis; type: ADME, organism-based; details: in vivo
[11] = Clearance in rat liver microsomes at 1 uM measured after 2 to 60 mins in presence of NADP by LC-MS/MS analysis; type: ADME, Microsome
[12] = Efflux ratio of apparent permeability across basolateral to apical side over apical to basolateral side in human Caco2 cells at 2 uM; details: Caco-2
[13] = Apparent half life in Wistar rat at 0.3 to 0.5 mg/kg, iv administered as bolus dose by LC-MS/MS analysis; type: ADME, organism-based; details: in vivo, read-out: t1/2(app) (converted)
[14] = Lipophilicity, log D of the compound in pH 7.5 MeCN/H2O solution by reversed-phase HPLC analysis
[15] = Oral bioavailability in Wistar rat at 0.6 to 1 mg/kg by LC-MS/MS analysis; type: ADME, organism-based; details: in vivo
[16] = tested on: HT-29; assay: Antitumor activity against human HT-29 cells xenografted in po dosed mouse administered twice daily; type: functional, organism-based
[17] = tested on: LoVo; assay: Antiproliferative activity against human LoVo cells assessed as reduction in cell viability measured after 4 days by crystal violet staining based assay; type: functional; details: 96 h

SMILES	IC50 [1]	IC50 [3]	IC50 [4]	other results
CC(C)Oc1cc(N2CCOCC2)nc2c(-c3cn[nH]c3)nccc12	3.69 µM	–	–	–
CC(C)Oc1cc(N2CCOCC2)nc2c(-c3cnc[nH]3)nccc12	3.4 µM	–	–	–
C[C@@H]1COCCN1c1cc(C#Cc2cccnc2)c2ccnc(-c3ccn[nH]3)c2n1	0.022 µM	405 nM	227 nM	Ratio IC50 [2]: 8
CC(C)Oc1cc(N2CCOCC2)nc2c(-c3ccnn3C)nccc12	12.5 µM	–	–	–
CC(C)Oc1cc(N2C3CCC2COC3)nc2c(-c3ccn[nH]3)nccc12	0.31 µM	–	–	–
CC(C)Oc1cc(N2CCOCC2)nc2c(-c3cc4ccccc4[nH]3)nccc12	> 20 µM	–	–	–
CC(C)Oc1cc(N2CCO[C@H](C)C2)nc2c(-c3ccn[nH]3)nccc12	1.5 µM	–	–	–
Cc1cn[nH]c1-c1nccc2c(OC(C)C)cc(N3CCOCC3)nc12	5.64 µM	–	–	–
CC(C)Oc1cc(N2CCOCC2)nc2c(C(N)=O)nccc12	3.3 µM	–	–	–
Cc1nccn1-c1cc(N2CCOC[C@H]2C)nc2c(-c3ccn[nH]3)nccc12	0.025 µM	192 nM	76 nM	Ratio IC50 [2]: 263
C[C@@H]1COCCN1c1cc(-c2cccnc2F)c2ccnc(-c3ccn[nH]3)c2n1	0.008 µM	175 nM	44 nM	Ratio IC50 [2]: 50
CC(C)Oc1cc(N2CCO[C@@H](C)C2)nc2c(-c3ccn[nH]3)nccc12	1.97 µM	–	–	–
Cc1nc(S(C)(=N)=O)ccc1-c1cc(N2CCOC[C@H]2C)nc2c(-c3ccn[nH]3)nccc12 (stereo not given in full)	0.01 µM	323 nM	266 nM	Ratio IC50 [2]: 16
CC(C)Oc1cc(N2CCOCC2)nc2c(-c3nnn[nH]3)nccc12	> 20 µM	–	–	–
CC(C)Oc1cc(N2CCOC3CC32)nc2c(-c3ccn[nH]3)nccc12 (stereo not given)	1.51 µM	–	–	–
CC(C)Oc1cc(N2CCOCC2)nc2c(-c3cccc(=O)[nH]3)nccc12	> 20 µM	–	–	–
CC(C)Oc1cc(N2CCOCC2)nc2c(-c3cccc(C(N)=O)c3)nccc12	17.2 µM	–	–	–
CS(=O)(=O)c1ccc(-c2cc(N3CCOCC3)nc3c(-c4cc[nH]n4)nccc23)cc1	–	–	380 nM	IC50 [5]: 5.8 µM; solubility at 24 h [6]: < 1 µg/mL; Papp A→B at 2 h, 2 µM [7]: 10.2 ×10⁻⁶ cm/s; Vd [8]: 2 L/kg; CLH [9]: 0.64 L/h/kg; clearance [10]: 25 mL/min/kg; CLH [11]: 0.69 L/h/kg; efflux ratio at 2 µM [12]: 2.1; half-life [13]: 55.8 min; chromatographic logD [14]: 2.1; bioavailability [15]: 14%
CCS(=O)(CC)=Nc1cc(N2CCOC[C@H]2C)nc2c(-c3ccn[nH]3)nccc12	0.022 µM	168 nM	30 nM	Ratio IC50 [2]: 217
CC(C)Oc1cc(N2CCOCC2)nc2c(-c3ccn[nH]3)nccc12	–	–	424 nM	Ratio IC50 [2]: 5
CC(C)Oc1cc(N2CCOCC2)nc2c(-c3ccn[nH]3)cccc12	5.05 µM	–	–	–
C[C@@H]1COCCN1c1cc(-c2cnc3n2CCC3)c2ccnc(-c3ccn[nH]3)c2n1	–	125 nM	82 nM	Ratio IC50 [2]: 59
C[C@@H]1COCCN1c1cc(C(C)(O)C(C)(C)C)c2ccnc(-c3ccn[nH]3)c2n1 (stereo not given in full)	–	93 nM	–	–

SMILES	IC50 [1]	IC50 [3]	IC50 [4]	other results
CC(C)Oc1cc(N2C[C@H]3COC[C@H]3C2)nc2c(-c3ccn[nH]3)nccc12	9.44 µM	–	–	–
CC(C)Oc1cc(N2CCOCC2)nc2c(C3CCNC3)nccc12 (stereo not given)	> 20 µM	–	–	–
CCP(=O)(CC)c1cc(N2CCOC[C@H]2C)nc2c(-c3ccn[nH]3)nccc12	–	498 nM	289 nM	Ratio IC50 [2]: 61
CC(C)Oc1cc(N2CCOCC2(C)C)nc2c(-c3ccn[nH]3)nccc12	> 20 µM	–	–	–
CC(C)Oc1cc(N2CCOCC2C(F)(F)F)nc2c(-c3ccn[nH]3)nccc12 (stereo not given)	8.61 µM	–	–	–
CCC1COCCN1c1cc(OC(C)C)c2ccnc(-c3ccn[nH]3)c2n1 (stereo not given)	1.86 µM	–	–	–
CC(C)Oc1cc(N2CCOCC2)nc2c(-c3cccnc3)nccc12	18.1 µM	–	–	–
CC(C)Oc1cc(N2CCOCC2)nc2cnccc12	> 20 µM	–	–	–
C[C@@H]1COCCN1c1cc(C2CCOCC2)c2ccnc(-c3ccn[nH]3)c2n1	–	292 nM	–	–
Cc1cc(-c2nccc3c(OC(C)C)cc(N4CCOCC4)nc23)n[nH]1	12.7 µM	–	–	–
C[C@@H]1COCCN1c1cc(N(C)c2ccc(F)cc2)c2ccnc(-c3ccn[nH]3)c2n1	0.009 µM	381 nM	70 nM	Ratio IC50 [2]: 42
CC(C)Oc1cc(N2CCOCC2)nc2c(-c3ccc[nH]c3=O)nccc12	> 20 µM	–	–	–
CC(C)Oc1cc(N2CCOC[C@H]2C)nc2c(-c3ccn[nH]3)nccc12	–	929 nM	154 nM	Ratio IC50 [2]: 25
COc1cccc(-c2nccc3c(OC(C)C)cc(N4CCOCC4)nc23)n1	13.2 µM	–	–	–
C[C@@H]1COCCN1c1cc(C2(S(C)(=O)=O)CC2)c2ccnc(-c3ccn[nH]3)c2n1	0.015 µM	268 nM	86 nM	Ratio IC50 [2]: 71
CS(=O)(=O)c1ccc(-c2cc(N3CCOCC3)nc3c(-c4ccn[nH]4)nccc23)cc1	–	704 nM	–	Activity [16]: Active; Ratio IC50 [2]: 13; IC50 [17]: 315 nM
C[C@@H]1COCCN1c1cc(N2CCN(S(C)(=O)=O)CC2)c2ccnc(-c3ccn[nH]3)c2n1	0.005 µM	233 nM	59 nM	Ratio IC50 [2]: 44
CNC(=O)c1nccc2c(OC(C)C)cc(N3CCOCC3)nc12	> 20 µM	–	–	–
CC(C)Oc1cc(N2C[C@@H]3C[C@H]2CO3)nc2c(-c3ccn[nH]3)nccc12	0.922 µM	–	–	–
COC1(C)CN(c2cc(OC(C)C)c3ccnc(-c4ccn[nH]4)c3n2)C1	> 20 µM	–	–	–
CC(C)Oc1cc(N2CCOCC2)nc2c(-c3ccc[nH]3)nccc12	–	–	> 3000 nM	–
CC(C)Oc1cc(N2CC(F)(F)OC(F)(F)C2)nc2c(-c3ccn[nH]3)nccc12	> 20 µM	–	–	–

Reference: ChEMBL document CHEMBL4610117 (J Med Chem, 2020)
